ChEMBL document CHEMBL1144585, “Synthesis and evaluation of N-acetyl-L-tyrosine based compounds as PPARalpha selective activators” (Eur J Med Chem, 2007)

How the values were obtained:
[1] = molecular target: T1, Peroxisome proliferator-activated receptor alpha (Homo sapiens) (UniProt Q07869); experiment: Agonist activity at human recombinant PPARalpha at 50 uM by GAL4 transactivation assay relative to control; type: functional
T1 sequence (whole entry): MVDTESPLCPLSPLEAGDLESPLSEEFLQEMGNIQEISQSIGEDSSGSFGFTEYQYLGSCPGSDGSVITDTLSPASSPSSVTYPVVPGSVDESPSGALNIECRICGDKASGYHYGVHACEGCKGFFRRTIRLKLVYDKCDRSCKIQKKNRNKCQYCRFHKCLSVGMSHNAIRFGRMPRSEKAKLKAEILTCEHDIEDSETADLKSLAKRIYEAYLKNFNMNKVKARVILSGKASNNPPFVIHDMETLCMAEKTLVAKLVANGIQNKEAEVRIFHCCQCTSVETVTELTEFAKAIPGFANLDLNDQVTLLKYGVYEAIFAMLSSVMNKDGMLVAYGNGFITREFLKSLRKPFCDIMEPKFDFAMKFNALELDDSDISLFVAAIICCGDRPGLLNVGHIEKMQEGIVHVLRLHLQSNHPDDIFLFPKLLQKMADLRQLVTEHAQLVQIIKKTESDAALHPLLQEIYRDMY
Procedure, shortened: (§1)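 Cell-based transcription assay: cells transfected with a GAL4–PPAR chimeric receptor expression plasmid, with luciferase gene activation as the read-out. PPARα was tested at 50 µM against WY 14,643 as the reference. PPARγ was tested at 30 µM against rosiglitazone as the reference. Values are fold activation at the same concentration.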

[2] = molecular target: T2, Peroxisome proliferator-activated receptor gamma (Homo sapiens) (UniProt P37231); experiment: Agonist activity at human recombinant PPARgamma at 30 uM by GAL4 transactivation assay relative to control; type: functional; procedure, shortened: as §1
T2 sequence (whole entry): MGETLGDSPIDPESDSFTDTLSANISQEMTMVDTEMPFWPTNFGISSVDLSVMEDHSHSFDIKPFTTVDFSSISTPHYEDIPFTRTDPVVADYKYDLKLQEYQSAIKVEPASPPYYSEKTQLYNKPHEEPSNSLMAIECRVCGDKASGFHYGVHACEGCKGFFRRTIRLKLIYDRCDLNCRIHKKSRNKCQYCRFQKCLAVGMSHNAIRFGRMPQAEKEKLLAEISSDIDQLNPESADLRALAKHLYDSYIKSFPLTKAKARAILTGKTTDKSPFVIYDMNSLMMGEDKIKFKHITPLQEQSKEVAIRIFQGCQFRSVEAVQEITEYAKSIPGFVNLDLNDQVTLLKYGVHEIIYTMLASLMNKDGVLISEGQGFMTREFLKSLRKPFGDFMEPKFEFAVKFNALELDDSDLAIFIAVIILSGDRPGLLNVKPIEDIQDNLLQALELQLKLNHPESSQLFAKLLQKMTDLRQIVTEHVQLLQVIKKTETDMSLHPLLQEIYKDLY

Row | Fold change [1] | Fold change [2] | SMILES
1 | 1.6 | 5.4 | CCOC(=O)[C@H](Cc1ccc(OCCn2c3ccccc3c3ccccc32)cc1)NC(C)=O
2 | 4.6 | 2.4 | CC(=O)N[C@@H](Cc1ccc(OCCOc2ccc(C(=O)c3ccc(Cl)cc3)cc2)cc1)C(=O)O
3 | 4.4 | 5.4 | COc1ccc(COc2ccc(C[C@H](NC(C)=O)C(=O)O)cc2)cc1
4 | – | 27.2 | CN(CCOc1ccc(CC2SC(=O)NC2=O)cc1)c1ccccn1 (stereo not given)
5 | 2.5 | 1.2 | CC(=O)N[C@@H](Cc1ccc(OCCC(=O)Nc2ccccc2C(F)(F)F)cc1)C(=O)O
6 | 2.4 | 1.3 | CCOC(=O)[C@H](Cc1ccc(OCc2ccc(OC)cc2)cc1)NC(C)=O
7 | 3.2 | 1.4 | CCN(CCOc1ccc(C[C@H](NC(C)=O)C(=O)O)cc1)c1cccc(C)c1
8 | 2.3 | 0.8 | CCOC(=O)[C@H](Cc1ccc(OCc2c3ccccc3cc3ccccc23)cc1)NC(C)=O
9 | 2 | 1 | CCOC(=O)[C@H](Cc1ccc(OCc2ccc(Cl)cc2)cc1)NC(C)=O
10 | 3.4 | 4.2 | CC(=O)N[C@@H](Cc1ccc(OCCn2c3ccccc3c3ccccc32)cc1)C(=O)O
11 | 3.3 | 0.9 | CCOC(=O)[C@H](Cc1ccc(OCCOc2ccc(C(=O)c3ccc(Cl)cc3)cc2)cc1)NC(C)=O
12 | 4.2 | – | Cc1cccc(Nc2cc(Cl)nc(SCC(=O)O)n2)c1C
13 | 2.9 | 1.1 | CCOC(=O)[C@H](Cc1ccc(OCCN(CC)c2cccc(C)c2)cc1)NC(C)=O
14 | 3 | 1.9 | CC(=O)N[C@@H](Cc1ccc(OCc2ccc(Cl)cc2)cc1)C(=O)O
15 | 1 | 1.8 | CCOC(=O)[C@H](Cc1ccc(OCCC(=O)Nc2ccccc2C(F)(F)F)cc1)NC(C)=O
16 | 3.1 | 1.3 | CC(=O)N[C@@H](Cc1ccc(OCc2c3ccccc3cc3ccccc23)cc1)C(=O)O
